Experimental data taken from ChEMBL document CHEMBL1123080, “Synthesis and antiviral activity of the carbocyclic analogues of (E)-5-(2-halovinyl)-2'-deoxyuridines and (E)-5-(2-halovinyl)-2'-deoxycytidines” (1985).
Values after ≈ are worked out from the molar mass of the structure shown.

Experiments:
Type in all cases: functional
[1] = test system: Vesicular stomatitis virus; test: Minimum inhibitory concentration (MIC) required to reduce vesicular stomatis virus induced cytopathogenicity in primary rabbit kidney cell cultures
Method in brief: (§1)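 Primary rabbit kidney cell cultures were infected with virus and treated with compound. The MIC is the concentration that reduces virus-induced cytopathogenicity by 50%. Cytotoxicity was scored as microscopically visible alteration of normal cell morphology, with 400 μg/mL the highest concentration tested.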

Human alphaherpesvirus 1 [2] = test: Minimum inhibitory concentration (MIC) required to reduce HSV-1 strain McIntyre induced cytopathogenicity in primary rabbit kidney cell cultures; method in brief: as §1
Human alphaherpesvirus 1 [3] = test: Minimum inhibitory concentration (MIC) required to reduce Herpes simplex virus (HSV-1) KOS strain induced cytopathogenicity in primary rabbit kidney cell cultures; method in brief: as §1
Human alphaherpesvirus 2 [4] = test: Minimum inhibitory concentration (MIC) required to reduce HSV-2 strain G induced cytopathogenicity in primary rabbit kidney cell cultures; method in brief: as §1
Human alphaherpesvirus 2 [5] = test: Minimum inhibitory concentration (MIC) required to reduce HSV-2 strain (Lyons) induced cytopathogenicity in primary rabbit kidney cell cultures; method in brief: as §1
Homo sapiens = species: Homo sapiens; test: Minimum inhibitory concentration (MIC) required to inhibit proliferation of human lymphoblast Raji
Method in brief: (§2)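 Cell proliferation assay. Cultures were exposed to compound during their linear growth phase, and growth was monitored. The MIC is the concentration that inhibits cell proliferation by 50%.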

L1210 [6] = test: Minimum inhibitory concentration (MIC) required to inhibit proliferation of murine leukemia L1210 (wild type); settings: Mus musculus; method in brief: as §2
Human alphaherpesvirus 1 [7] = test: Minimum inhibitory concentration (MIC) required to reduce HSV-1 strain (F) induced cytopathogenicity in primary rabbit kidney cell cultures; method in brief: as §1
Mus musculus [8] = test: The survival rate was evaluated for its effect of systemic treatment on NMRI mice infected intraperitoneally with HSV-1 (KOS) when administered perorally
Method in brief: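 Mice were infected intraperitoneally with HSV-1 (KOS). Compound was given at 100 mg/kg per day from day 0 to day 4 postinfection, as a 2 mg/mL suspension in water by gavage once daily. Survivors were counted at day 20 postinfection.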

Mus musculus [9] = test: The survival rate was evaluated for its effect of systemic treatment on NMRI mice infected intraperitoneally with HSV-1 (KOS) when administered intraperitoneally
Method in brief: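 Mice were infected intraperitoneally with HSV-1 (KOS). Compound was given at 100 mg/kg per day from day 0 to day 4 postinfection, intraperitoneally, at 1 mg/mL in physiological saline with 10% propylene glycol, twice daily. Survivors were counted at day 20 postinfection.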

Rattus norvegicus = species: Rattus norvegicus; test: Minimum inhibitory concentration (MIC) required to inhibit proliferation of Novikoff rat hepatoma; method in brief: as §2
Mus musculus [10] = species: Mus musculus; test: The survival rate was evaluated for its effect of systemic treatment on hairless (hr/hr) mice infected intracutaneously with HSV-1 (KOS) at percent concentration of 0.3
Mus musculus [11] = species: Mus musculus; test: The survival rate was evaluated for its effect of systemic treatment on hairless (hr/hr) mice infected intracutaneously with HSV-1 (KOS) at percent concentration of 3
Mus musculus [12] = species: Mus musculus; test: The survival rate was evaluated for its effect of systemic treatment on hairless (hr/hr) mice infected intracutaneously with HSV-1 (KOS) at percent concentration of 1
Human alphaherpesvirus 1 [13] = test: Minimum inhibitory concentration (MIC) required to reduce thymidine kinase deficient HSV-1 induced cytopathogenicity in primary rabbit kidney cell cultures
Method in brief: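 The virus was a dThd kinase-deficient mutant of HSV-1 strain B2006, passaged several times in primary rabbit kidney cells. The MIC is the concentration that reduces cytopathogenicity by 50% in primary rabbit kidney cell cultures. Cytotoxicity was scored by microscopic cell morphology, up to 400 μg/mL.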

L1210 [14] = test: Minimum inhibitory concentration (MIC) required to inhibit proliferation of murine leukemia L1210 (TK-); settings: Mus musculus; method in brief: as §2

| SMILES | MIC50 [1] [µg/mL] | MIC50 (Human alphaherpesvirus 1 [2]) [µg/mL] | MIC50 (Human alphaherpesvirus 1 [3]) [µg/mL] | MIC50 (Human alphaherpesvirus 2 [4]) [µg/mL] | MIC50 (Human alphaherpesvirus 2 [5]) [µg/mL] | MIC50 (Homo sapiens) [µg/mL] | MIC50 (L1210 [6]) [µg/mL] | MIC50 (Human alphaherpesvirus 1 [7]) [µg/mL] | Survival rate (Mus musculus [8]) | Survival rate (Mus musculus [9]) | MIC50 (Rattus norvegicus) [µg/mL] | Survival rate (Mus musculus [10]) | Survival rate (Mus musculus [11]) | Survival rate (Mus musculus [12]) | MIC50 (Human alphaherpesvirus 1 [13]) [µg/mL] | MIC50 (L1210 [14]) [µg/mL] |
| --- | --- | --- | --- | --- | --- | --- | --- | --- | --- | --- | --- | --- | --- | --- | --- | --- |
| O=c1[nH]c(=O)n([C@H]2C[C@@H](CO)[C@H](O)C2)cc1/C=C/Br | > 400 | 0.04 (≈ 0.121 µM) | 0.07 (≈ 0.211 µM) | 20 (≈ 60.4 µM) | 7 (≈ 21.1 µM) | > 200 | > 200 | 0.07 (≈ 0.211 µM) | 0 | 3 | > 200 | 0 | 2 | 0 | > 400 | > 200 |
| Nc1nc(=O)n(C2CC(O)C(CO)C2)cc1/C=C/Br (stereo not drawn) | > 400 | 0.2 (≈ 0.606 µM) | 0.2 (≈ 0.606 µM) | 20 (≈ 60.6 µM) | 20 (≈ 60.6 µM) |  |  | 0.1 (≈ 0.303 µM) |  |  |  |  |  |  | > 400 |  |
| O=c1[nH]c(=O)n([C@@H]2C[C@H](CO)[C@@H](O)C2)cc1I | > 400 | 0.2 (≈ 0.568 µM) | 0.2 (≈ 0.568 µM) | 40 (≈ 114 µM) | 20 (≈ 56.8 µM) | > 200 | > 200 | 0.2 (≈ 0.568 µM) |  |  | 22.8 (≈ 64.7 µM) |  |  |  | > 400 | > 200 |
| NC1NC(=O)N([C@H]2C[C@H](O)[C@@H](CO)O2)C=C1/C=C/Br (stereo partly drawn) | > 400 | 0.06 (≈ 0.18 µM) | 0.07 (≈ 0.209 µM) | 7 (≈ 20.9 µM) | 9 (≈ 26.9 µM) |  |  | 0.07 (≈ 0.209 µM) |  |  |  |  |  |  |  |  |
| O=c1[nH]c(=O)n([C@H]2C[C@H](O)[C@@H](CO)O2)cc1/C=C/I | > 400 | 0.02 (≈ 0.0526 µM) | 0.007 (≈ 0.0184 µM) | 2 (≈ 5.26 µM) | 2 (≈ 5.26 µM) | 21.1 (≈ 55.5 µM) | 16.3 (≈ 42.9 µM) | 0.02 (≈ 0.0526 µM) |  |  | 4.6 (≈ 12.1 µM) |  |  |  | > 10 | 5.1 (≈ 13.4 µM) |
| O=c1[nH]c(=O)n(C2CC(O)C(CO)C2)cc1/C=C/I (stereo not drawn) | > 400 | 0.07 (≈ 0.185 µM) | 0.07 (≈ 0.185 µM) | 2 (≈ 5.29 µM) | 7 (≈ 18.5 µM) | > 200 | > 200 | 0.1 (≈ 0.264 µM) |  |  | > 200 |  |  |  | > 400 | > 200 |
| O=c1[nH]c(=O)n([C@H]2C[C@H](O)[C@@H](CO)O2)cc1I [IDOXURIDINE] | > 400 | 0.2 (≈ 0.565 µM) | 0.2 (≈ 0.565 µM) | 0.7 (≈ 1.98 µM) | 0.2 (≈ 0.565 µM) | 4.7 (≈ 13.3 µM) | 35.6 (≈ 101 µM) | 0.2 (≈ 0.565 µM) |  |  | 5.5 (≈ 15.5 µM) |  |  |  | > 400 | > 500 |
